For assay [1], the system named is Canis familiaris. The assay can be described thus: The percentage change of the duration of action potential at 75% repolarization was measured before and after the administration at 3.0 ug/mL. It counts as functional, Canis lupus familiaris. A digest of the protocol: (§1)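 Canine right-ventricular Purkinje fibers (mongrel dogs 7–11 kg, thiopental-anesthetized) superfused with Tyrode's (pH 7.5, 36 °C, gassed 95% O2/5% CO2). Compounds diluted from 1 mM water stock and added cumulatively. Readings taken 20 min after solution exchange. Result given as percent change in action potential duration.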

The subject of assay [2] is Canis familiaris. The assay can be described thus: Concentration required for 50% inhibition of tachycardia induced by isoproterenol (0.5ug/mL, iv) in anesthetized dog. The assay is classed as functional. The conditions noted are these: Canis lupus familiaris, read-out: ID50 (the source's name).
Assay [3] deals with Canis familiaris. The assay is described as follows: The percentage change of the duration of action potential at 75% repolarization was measured before and after the administration at 1.0 ug/mL. The assay is classed as functional, Canis lupus familiaris. A digest of the protocol: as §1
Assay [4] deals with Canis familiaris. The assay can be described thus: Percentage change of the duration of action potential at 75% repolarization was measured before and after the administration at 10.0 ug/mL. The assay is classed as functional, Canis lupus familiaris. In short, it runs like this: as §1
Assay [5] relates to Canis familiaris. The assay can be described thus: The prolongation effect of the atrial and ventricular effective refractory period was measured before and after the administration at 0.1 mg/kg. It counts as functional, Canis lupus familiaris, Cardiac atrium. The conditions noted are these: dose 1.0 mg/kg; in the assay text read “1.0 mg/kg” for “0.1 mg/kg”. In short, it runs like this:
(§2)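 In vivo, mongrel dogs of either sex (7–13 kg), anesthetized with pentobarbital sodium 30 mg/kg iv. Left femoral artery cannulated for arterial pressure, femoral vein for drug dosing. Effective refractory period measured before and after administration.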

Assay [6] has as its system Canis familiaris. The assay can be described thus: The prolongation effect of the atrial and ventricular effective refractory period was measured before and after the administration at 0.3 mg/kg. The assay is classed as functional, Canis lupus familiaris, Cardiac atrium. In short, it runs like this: as §2
Assay [7] concerns Canis familiaris. The assay can be described thus: The prolongation effect of the atrial and ventricular effective refractory period was measured before and after the administration at 3 mg/kg. The assay is classed as functional, Canis lupus familiaris, Cardiac atrium. A digest of the protocol: as §2
The subject of assay [8] is Canis familiaris. The assay can be described thus: The prolongation effect of the atrial and ventricular effective refractory period was measured before and after the administration at 0.3 mg/kg.
In assay [9] the test system is Canis familiaris. The assay is described as follows: The prolongation effect of the atrial and ventricular effective refractory period was measured before and after the administration at 1 mg/kg. It counts as functional, Canis lupus familiaris, Cardiac atrium. A digest of the protocol:
as §2

Turning to `CS(=O)(=O)O.Cn1c(N2CCN(CCCOc3ccccc3)CC2)cc(=O)n(C)c1=O`, the APD75 is on record as 22% in the assay with Canis familiaris [1] and 7% with Canis familiaris [3]. The ED50 with Canis familiaris [2] is greater than 5 mg/kg.
`CCN(CC)CCNC(=O)c1ccc(NS(C)(=O)=O)cc1` [SEMATILIDE]: the APD75 in the assay with Canis familiaris [1] is 29%; in the assay with Canis familiaris [3], 19%.
In the assay on Canis familiaris [3], `Cl.Cn1c(N2CCN(CCc3ccc([N+](=O)[O-])cc3)CC2)cc(=O)n(C)c1=O` had an APD75 of 43%.
With `CCO.Cn1c(NCCNCC(O)COc2ccccc2)cc(=O)n(C)c1=O` (configuration not stated), the values for the APD75 in the assay with Canis familiaris [1] and with Canis familiaris [4] were 6.9% and 10.1%, respectively. For the same compound, in the assay on Canis familiaris [2], the ED50 was 0.01 mg/kg.
For the compound `Cl.Cn1c(N2CCN(CCCOc3ccc(F)cc3)CC2)cc(=O)n(C)c1=O`, the ERP worked out at 5.9% with Canis familiaris [5], 5.9% with Canis familiaris [6] and 11.8% in the assay on Canis familiaris [7]. Besides, the APD75 is 13% in the assay on Canis familiaris [1] and 9% with Canis familiaris [3].
Regarding `Cn1c(N2CCN(CCCc3ccc([N+](=O)[O-])cc3)CC2)cc(=O)n(C)c1=O.O=C(O)C(=O)O`, the APD75 with Canis familiaris [1] is 22%; with Canis familiaris [4], 31%; in the assay with Canis familiaris [3] it was 17%. Further, in the assay with Canis familiaris [8], the ERP turned out to be 14.3%.
For the compound `Cn1c(NCCNCCCc2ccc([N+](=O)[O-])cc2)cc(=O)n(C)c1=O.O=C(O)C(=O)O`, the APD75 is 12% in the assay on Canis familiaris [1], 16% in the assay with Canis familiaris [4] and 9% in the assay on Canis familiaris [3].
`Cn1c(N2CCN(Cc3ccc([N+](=O)[O-])cc3)CC2)cc(=O)n(C)c1=O.O=C(O)C(=O)O`: the values for the APD75 with Canis familiaris [1], with Canis familiaris [4] and with Canis familiaris [3] were 7%, 11% and 3%, respectively. In addition, the ERP in the assay with Canis familiaris [6] is 0%; in the assay on Canis familiaris [9] it was 0%; in the assay with Canis familiaris [7], 7%.
Regarding `CC(C)NCC(O)c1ccc(NS(C)(=O)=O)cc1` (configuration not stated) [SOTALOL], the APD75 in the assay with Canis familiaris [1] stood at 8%; in the assay on Canis familiaris [4] it was 11.2%; with Canis familiaris [3] it was 0.7%.
Take `Cl.Cl.Cn1c(N2CCN(CC(O)COc3ccccc3)CC2)cc(=O)n(C)c1=O` (configuration not stated): the APD75 in the assay on Canis familiaris [1] amounted to 13.7%; in the assay on Canis familiaris [3], 3.5%. Further, in the assay with Canis familiaris [2], the ED50 was greater than 5 mg/kg.
In the assay with Canis familiaris [5], `CO.Cl.Cn1c(N2CCN(CCCOc3cccc([N+](=O)[O-])c3)CC2)cc(=O)n(C)c1=O` gave an ERP of 7%. For the same compound, the APD75 in the assay with Canis familiaris [1] is 34%; with Canis familiaris [3] it was 15%.
Consider `Cl.Cn1c(N2CCN(CCCCc3ccc([N+](=O)[O-])cc3)CC2)cc(=O)n(C)c1=O`, for which the APD75 turned out to be 17% in the assay with Canis familiaris [1] and 25% in the assay on Canis familiaris [4].
For `Cl.Cn1c(N2CCN(CCCOc3ccccc3Cl)CC2)cc(=O)n(C)c1=O`, in that order: 0% and 7%.
For `Cl.Cn1c(N2CCN(CCCOc3cccc(Cl)c3)CC2)cc(=O)n(C)c1=O`, in that order: 6% and 7%.

These data come from ChEMBL document CHEMBL1125548, “Synthesis and pharmacological studies of N-substituted 6-[(2-aminoethyl)amino]-1,3-dimethyl-2,4(1H,3H)-pyrimidinediones, novel class III antiarrhythmic agents” (1992).
